Rows were chosen to be rich in hits. Some 4.1% of all compounds tested hit in one or more screens of this group.
MPTP block – inhibitors of mitochondrial permeability transition pore; AID 602449; inhibition, % at 10 µM; isolated mouse mitochondria, Ca2+ swelling absorbance, 30 min; hit rate 1.4% among 360,000;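 active = inhibition of 50% or more, scaled per plate between neutral and stimulator controls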;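 also: 0% = DMSO wells given calcium and 100% = 1 mM EGTA wells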
SMARCA2 activ – activators of SMARCA2 function | MG213 cells, MMTV-luciferase reporter, dexamethasone, overnight | activation, % at 9.1 µM | hit rate 1% among 370,000; in the data active = activation above about 7.8%;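 also: 0% = vehicle wells and 100% = reference activator wells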
ATG4B inhibitor – ATG4B (human) cysteine protease inhibition; ATG4B cleavage of LC3-PLA2, NBD-HPC fluorescence, 1 h; inhibition, % at 8.33 µM; hit rate 0.51% among 340,000; AID 504462; in the data active = inhibition above about 40%
MC4R ag barr – agonists of human melanocortin 4 receptor (MC4R) beta-arrestin; U2OS MC4R beta-arrestin complementation, luminescence; percent of melanotan II response, DMSO zero; activation, % at 8.9 µM; hit rate 0.98% among 360,000; AID 540308;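 active = activation above a per-plate cutoff, the mean activation of sample wells on that plate plus 3 SD, cut at about 8% in these data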
Target sequence (P32245 whole entry, looked up): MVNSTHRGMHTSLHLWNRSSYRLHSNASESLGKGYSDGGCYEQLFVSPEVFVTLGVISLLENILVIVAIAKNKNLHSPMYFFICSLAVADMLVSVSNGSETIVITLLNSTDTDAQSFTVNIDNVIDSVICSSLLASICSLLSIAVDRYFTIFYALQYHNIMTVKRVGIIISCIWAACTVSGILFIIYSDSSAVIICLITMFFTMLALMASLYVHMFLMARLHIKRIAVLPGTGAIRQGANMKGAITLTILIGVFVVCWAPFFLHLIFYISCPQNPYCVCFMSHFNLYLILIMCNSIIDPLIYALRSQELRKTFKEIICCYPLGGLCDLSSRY
MC4R antag cAMP – human MC4R antagonism in cAMP assay. inhibition, % at 6.5 µM. hit rate 0.48% among 360,000. MC4R-expressing cells, MTII-stimulated cAMP, LANCE TR-FRET. AID 540295;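 active = inhibition above its plate's cutoff, the mean of tested wells on that plate plus 3 SD, cut at about 29% in these data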;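 also: 0% = Melanotan II alone and 100% = Melanotan II plus saturating MCL0020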
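System: U2OS-MC4R stable cell line; Technique: Eu-cAMP/anti-cAMP TR-FRET, emission 671 nm; Repeats: single well per compound; Also added: Melanotan II; Dosing: one concentration, 6.5 µM nominal; Schedule: 30-min compound, 1-h challenge, 1-h detection, room temperature.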
SMARCA2 conf – confirmation of SMARCA2 (BRM) function activators | shares compounds with SMARCA2 activ | MG213 cells, MMTV-luciferase with dexamethasone, luminescence, overnight; MG213 cells expressing E1A, Rb sequestered; DMSO wells 0%, reference activator 100% | activation, % at 9.1 µM | hit rate 30% among 3,500;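 active = activation above its plate's cutoff, the mean activation of tested wells plus 3 SD, cut at about 7.9% in these data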
VP16 Luc act – GAL4-VP16 reporter activation counter-screen | shares compounds with SMARCA2 activ | HEK293 GAL4-VP16 pG5luc reporter, luciferase luminescence; scaled: DMSO wells 0%, SAHA wells 100% | activation, % at 9.1 µM | hit rate 41% among 3,500;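 active = activation above the solvent-only control well mean plus 3 SD, averaged across control plates, cut at about 5.2% in these data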
* = called active by the depositor; x = no result given.

SMILES | MPTP block | SMARCA2 activ | ATG4B inhibitor | MC4R ag barr | MC4R antag cAMP | SMARCA2 conf | VP16 Luc act
O=C(NCCC1=CCCCC1)NC1CCCCC1 | 2 | 8.7* | 10 | -1 | 3 | 8.1* | 8.7*
O=C(NCCc1ccccc1)c1ccc(Cl)c([N+](=O)[O-])c1 | 1 | 9.9* | 4 | -4 | 19 | 1 | 8.6*
COc1ccc([C@H]2N[C@]3(CCCN(Cc4ccco4)C3=O)[C@H]3C(=O)N(Cc4ccccc4)C(=O)[C@@H]23)cc1 | 0 | 9.0* | x | 0 | 18 | -4 | 0
O=C(Oc1c(CN2CCOCC2)cc(Cl)c2cccnc12)c1ccccc1Cl | -4 | 19* | -8 | -2 | 10 | -1 | 1
Cc1c([N+](=O)[O-])cc(C(=O)Nc2ccc(Cc3ccncc3)cc2)cc1[N+](=O)[O-] | 49 | -4 | -13 | 2 | 4 | x | x
N#C/C(=C\C=C\c1ccccc1)c1nc(-c2ccc3c(c2)OCO3)cs1 | 17 | 9.8* | 5 | 6 | -11 | 1 | -1
Cc1ccc(C(C#N)=Cc2ccc3c(c2)OCO3)cc1 | 2 | 14* | x | 4 | -11 | 2 | 11*
c1ccc(CNc2ncnc3c2cnn3-c2ccccc2)cc1 | 4 | 4 | -3 | 4 | -23 | x | x
COc1ccc(Nc2cc(C(=O)NCCCN3CCOCC3)c3ccccc3n2)cc1OC | 2 | 9.8* | -3 | -2 | -6 | 1 | 1
Cc1ccsc1C(=O)Nc1nccs1 | -1 | 9.3* | 5 | 1 | 9 | 3 | 3
COC(=O)c1ccsc1NS(C)(=O)=O | x | -7 | x | x | x | x | x
Cc1ncc([N+](=O)[O-])n1Cc1ccccc1 | -4 | -1 | -3 | -2 | 1 | x | x
COC(=O)[C@]12C[C@H](CC(=O)N3CCN(C(=O)c4ccco4)CC3)C(=O)N(CCC3=CCCCC3)C1=C[C@H](COCc1ccccc1)O[C@@H]2C | x | -1 | x | x | x | x | x
CN(CC1CCCN(CCc2cccc(C(F)(F)F)c2)C1)C(=O)c1ccco1 (stereo unspecified) | 0 | 11* | 3 | -2 | 1 | -5 | 0
CCC(C)c1ccc(O)c(NC(=S)NC(=O)c2cccnc2)c1 (stereo unspecified) | 0 | 0 | 0 | -3 | 28 | x | x
COc1ccc(S(=O)(=O)N2Cc3ccccc3CC2C(=O)Nc2nccs2)cc1OC (stereo unspecified) | 0 | 5 | -7 | 0 | -2 | x | x
O=C(COc1ccccc1Cl)NC(=S)Nc1ccccc1N1CCCC1 | -2 | 11* | 6 | -2 | 9 | -3 | 0
O=S(=O)(c1ccc(C(F)(F)F)cc1)N1CCCc2nc(-c3ccc(Br)cc3)ccc21 | x | 15* | x | x | x | -3 | 5
CCOc1cccc(-c2nn3c(-c4cccc(C)c4)nnc3s2)c1 | x | -5 | x | x | x | x | x
COC(=O)[C@]12C[C@H](CC(=O)N3CCC(c4ccccc4)CC3)C(=O)N(CCC3=CCCCC3)C1=C[C@H](C1CCCC1)O[C@@H]2C | x | -5 | x | x | x | x | x
COc1ccccc1-c1nnc(Nc2nc3c(OC)cccc3s2)o1 | 2 | 15* | 7 | 0 | -14 | 6 | 24*
CCOC(=O)c1nc(S(C)(=O)=O)ncc1Cl | 2 | 34* | -3 | 3 | 16 | -1 | 4
CN(C)S(=O)(=O)c1ccc(-c2csc(N/N=C/c3ccco3)n2)cc1 | 14 | -8 | -2 | 3 | 8 | x | x
O=[N+]([O-])c1cccc(-c2noc(-c3cccs3)n2)c1 | 2 | 11* | -8 | 8 | 12 | 5 | 4
COc1ccc2nc(-c3ccco3)c(-c3ccco3)nc2c1 | 4 | 11* | 15 | 0 | 0 | -7 | 9.2*
SMILES | MPTP block | SMARCA2 activ | ATG4B inhibitor | MC4R ag barr | MC4R antag cAMP | SMARCA2 conf | VP16 Luc act
Cc1nnnn1/C(=C\c1ccccc1)C(=O)OCC(=O)Nc1cccc(S(=O)(=O)N(C)C)c1 | -1 | -6 | -6 | -2 | 12 | x | x
C/C(Nc1cccc(F)c1)=C(/C#N)C(N)=O | 0 | 8.3* | 0 | 0 | 2 | -3 | 0
CC(C)(C)OC(=O)COc1ccc(/C=N/NC(=O)CN2CCCCC2)cc1 | 0 | 14* | 3 | 2 | 23 | 5 | 5.3*
CCNC(=O)CSc1nnc(-c2cccc(S(=O)(=O)N(CC)CC)c2)n1CCc1ccccc1 | -1 | 8.9* | -3 | 0 | 9 | -4 | 0
COc1ccc(/C=N/Nc2nccnc2Cl)cc1 | 0 | 8.7* | -3 | -1 | -5 | 5 | 12*
O=c1c(-c2ccco2)nc2ccccc2n1C(c1ccccc1)c1nc2ccccc2[nH]1 (stereo unspecified) | -1 | 11* | x | x | x | 8.9* | 5.6*
Cc1ccc(/C=C2/NC(=O)[C@H](C)NC2=O)cc1 | 0 | 8.4* | -5 | -1 | 5 | 2 | 3
c1coc(-c2nc3c4ccccc4ccn3c2Cc2ccsc2)c1 | x | 20* | x | x | x | 16* | 5
Cc1ccnc2nc(C(=O)Nc3nc4ccccc4s3)nn12 | 1 | 11* | 6 | 3 | 5 | 7 | 11*
O=C(Nc1ccc(-c2nc3cc(Cl)ccc3o2)cc1)C1CCCO1 (stereo unspecified) | 3 | 8.2* | -1 | -2 | 10 | 4 | 10*
NC(=S)NN=Cc1nccc2c(N)cccc12 | 2 | 8.3* | x | -2 | -15 | -1 | -1
O=C(NC1CC1c1ccccc1)N1CCC(c2nc3ccc(Cl)cc3[nH]2)CC1 (stereo unspecified) | x | -5 | x | x | x | x | x
COc1cccc(C(=O)COC(=O)c2cccs2)c1 | -1 | 9.1* | -3 | -4 | 1 | 12* | 2
Cc1ccc(S(=O)(=O)N/N=C/c2ccc(C(=O)O)cc2)cc1 | -1 | 1 | -5 | 0 | -3 | x | x
O=C(CN1C(=O)C2(OCCCO2)c2ccccc21)NCc1ccccc1Cl | x | -2 | x | x | x | x | x
CC(C)NC(=O)N(C)C[C@H]1Oc2c(NC(=O)Nc3ccc(C(F)(F)F)cc3)cccc2C(=O)N([C@H](C)CO)C[C@@H]1C | 0 | -1 | -16 | -1 | 13 | x | x
O=C(/C=C/c1ccccc1Cl)Nc1cccnc1 | 0 | 9.0* | -11 | -2 | -3 | 8.3* | 7.5*
CCCC(=O)N1CCC[C@]2(CC[C@H](CCC#N)O2)C1 | x | -1 | x | x | x | x | x
O=C(O)C(=O)/C(=C\c1ccc([N+](=O)[O-])cc1)c1ccc2ccccc2n1 | -2 | 8.7* | -11 | -5 | 1 | 3 | 11*

Screening data deposited in PubChem BioAssay by several laboratories.
